Measurements published in ChEMBL document CHEMBL4706709, “Withanolides from dietary tomatillo suppress HT1080 cancer cell growth by targeting mutant IDH1” (Bioorg Med Chem, 2021).
pIC50, pKd: −log10 of the molar value. Active and inactive are the calls of the source. No cut-off for these calls is given here.

Key:
[1] = target: Isocitrate dehydrogenase [NADP] cytoplasmic (Homo sapiens, UniProt O75874); assay: Inhibition of wild-type IDH1 (unknown origin) in presence of sodium(D)-isocitrate and NADP+
Outline: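 Wild-type IDH1 purified at 43 nM in 50 mM HEPES pH 7.5 with 50 μM sodium D-isocitrate, 4 mM MgCl2 and 1 mM NADP+. NADPH production monitored at 340 nm. IC50 from mean of three independent assays.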

[2] = test system: Isocitrate dehydrogenase [NADP] cytoplasmic (Homo sapiens), O75874 [R132H]; assay: Inhibition of IDH1 […] assessed as increase in p53 expression at 3.25 to 6.5 uM measured after 48 hrs by DAPI staining based immunofluorescence microscopic analysis; format: cell-based; conditions: dose 3.25-6.5 µM
Outline: (§1)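 HT1080 cells on slides exposed 48 h to 3.25 or 6.5 μM compound. Fixed in 4% paraformaldehyde 15 min, permeabilised with 0.1% Triton X-100 for 5 min at 4 °C, blocked 2 h in 5% BSA. Primary antibody (H3K9me3, HIF-1α or p53, 1:100) overnight at 4 °C. Fluorescent secondary (1:500) 1 h in the dark, DAPI counterstain, imaged.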

HT-1080 [3] = assay: Induction of apoptosis in human HT-1080 cells assessed as necrotic cells at 6.5 uM measured after 48 hrs by Annexin V-FITC/propidium iodide staining based flow cytometry (reference value: 30.2%); format: functional
HT-1080 [4] = assay: Antiproliferative activity against human HT-1080 cells transfected with shIDH1 R132C assessed as reduction in cell proliferation at 1.25 to 10 uM measured after 48 hrs by CCK8 assay; format: functional, cell-based; conditions: dose 1.25-10 µM
Outline: (§2)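 HT1080 cells (IDH1 R132C) in high-glucose DMEM with 10% FBS, 37 °C, 5% CO2. Adherent cells exposed to compound in fresh medium for 48 h, DMSO kept below 0.5%. Viability by CCK8, absorbance at 450 nm. Three repeats.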

[5] = test system: Isocitrate dehydrogenase [NADP] cytoplasmic (Homo sapiens), O75874 [R132H]; assay: Inhibition of IDH1 […] assessed as down regulation of H3K9me3 expression at 3.25 to 6.5 uM measured after 48 hrs by Western blot analysis; format: cell-based; conditions: dose 3.25-6.5 µM
Outline: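 HT1080 cells in 6-well plates treated 48 h. Lysed in RIPA, protein measured by BCA. Run on 12% SDS-PAGE, blotted to PVDF, blocked in 5% milk 1 h. Probed with H3K9me3 primary antibody, β-actin also available, then HRP secondary.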

HT-1080 [6] = assay: Induction of apoptosis in human HT-1080 cells assessed as viable cells at 6.5 uM measured after 48 hrs by Annexin V-FITC/propidium iodide staining based flow cytometry (reference value: 66.6%); format: functional; conditions: read-out: Activity
HT-1080 [7] = assay: Induction of apoptosis in human HT-1080 cells assessed as nuclear fragmentation at 3.25 to 6.5 uM measured after 48 hrs by Hoechst 33258 and DAPI staining based fluorescence microscopic analysis; format: functional, cell-based; conditions: dose 3.25-6.5 µM
Outline: (§3)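 HT1080 cells exposed 48 h to 3.25 or 6.5 μM compound. Blocked 2 h, then stained 30 min with Hoechst 33258. Nuclear morphology viewed by fluorescence microscopy (×200).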

[8] = test system: Isocitrate dehydrogenase [NADP] cytoplasmic (Homo sapiens), O75874 [R132H]; assay: Inhibition of IDH1 […] assessed as reduction in HIF-1alpha accumulation at 3.25 to 6.5 uM measured after 48 hrs by DAPI staining based immunofluorescence microscopic analysis; format: cell-based; conditions: dose 3.25-6.5 µM; outline: as §1
HT-1080 [9] = assay: Antiproliferative activity against human HT-1080 cells assessed as reduction in cell proliferation measured after 48 hrs by CCK8 assay; format: functional, cell-based; conditions: HT-1080, 48 h; outline: as §2
[10] = test system: Isocitrate dehydrogenase [NADP] cytoplasmic (Homo sapiens), O75874 [R132H]; assay: Inhibition of IDH1 […] assessed as reduction in R-2-HG concentration measured after 48 hrs by LC-MS/MS analysis; format: cell-based; conditions: dose 0.94-30 µM
Outline: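 HT1080 cells treated 48 h with 0.94–30 μM compound or DMSO. Medium diluted in methanol and centrifuged. R-2-HG in the supernatant quantified by LC-MS/MS (ESI, MRM) on a C18 column, gradient of methanol against 10 mM ammonium acetate pH 7.4. Peak area normalised to internal standard, IC50 from the dose–response curve.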

HT-1080 [11] = assay: Antiproliferative activity against human HT-1080 cells assessed as reduction in number of EdU-positive cells measured after 24 hrs by EdU and DAPI staining based fluorescence microscopic analysis; format: functional, cell-based; conditions: dose 3.25-6.5 µM
Outline: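 Log-phase HT1080 cells treated 24 h with 3.25 or 6.5 μM compound or DMSO. Then 50 μM EdU in serum-free DMEM for 2 h. Fixed in 4% paraformaldehyde, quenched with glycine, permeabilised with 0.5% Triton X-100. Apollo dye reaction for 30 min, DAPI nuclear counterstain, fluorescence microscopy. Three repeats.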

HT-1080 [12] = assay: Induction of apoptosis in human HT-1080 cells assessed as appearance of densely stained nucleus at 3.25 to 6.5 uM measured after 48 hrs by Hoechst 33258 and DAPI staining based fluorescence microscopic analysis; format: functional, cell-based; conditions: dose 3.25-6.5 µM; outline: as §3
[13] = target: T1, Isocitrate dehydrogenase [NADP] cytoplasmic (Homo sapiens, UniProt O75874, R132H); assay: Binding affinity to C-terminal His6-tagged IDH1 R132H mutant (unknown origin) expressed in Escherichia coli BL21 (DE) measured after 20 mins by Red-NHS fluorescence dye-based microscale thermophoresis analysis
Outline: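 IDH1 R132H fluorescently labelled (RED kit) and used at 20 nM in 20 mM HEPES pH 7.5 with 0.05% Tween-20. Mixed 1:1 with a ligand dilution series, 20 min at room temperature. Loaded in standard capillaries, 10 min at 25 °C. Thermophoresis read at 20% laser and 100% LED power, Kd fitted from the curve.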

HT-1080 [14] = assay: Induction of apoptosis in human HT-1080 cells assessed as early apoptotic cells at 6.5 uM measured after 48 hrs by Annexin V-FITC/propidium iodide staining based flow cytometry (reference value: 0%); format: functional
[15] = test system: Isocitrate dehydrogenase [NADP] cytoplasmic (Homo sapiens), O75874 [R132H]; assay: Inhibition of IDH1 […] assessed as down regulation of H3K9me3 expression at 6.5 uM measured after 48 hrs by DAPI staining based immunofluorescence microscopic analysis; format: cell-based; outline: as §1
HT-1080 [16] = assay: Induction of apoptosis in human HT-1080 cells assessed as late apoptotic cells at 6.5 uM measured after 48 hrs by Annexin V-FITC/propidium iodide staining based flow cytometry (reference value: 3.2%); format: functional
[17] = target: T1, Isocitrate dehydrogenase [NADP] cytoplasmic; assay: Inhibition of C-terminal His6-tagged IDH1 R132H mutant (unknown origin) expressed in Escherichia coli BL21 (DE) using alpha-ketoglutarate as substrate preincubated for 10 mins followed by substrate addition and measured at 1 min interval for 20 mins in presence of NADPH
Outline: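 His-tagged IDH1 R132H at 2 μM in 50 mM HEPES pH 7.5 with 4 mM MgCl2 and 100 μM NADPH. Compound preincubated with enzyme 10 min, then reaction started with 2 mM α-KG. NADPH consumption read at 340 nm every 1 min for 20 min. IC50 from mean of three independent assays.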

Isocitrate dehydrogenase [NADP] cytoplasmic (Homo sapiens), O75874 [R132H], sequence (O75874 whole entry R132H): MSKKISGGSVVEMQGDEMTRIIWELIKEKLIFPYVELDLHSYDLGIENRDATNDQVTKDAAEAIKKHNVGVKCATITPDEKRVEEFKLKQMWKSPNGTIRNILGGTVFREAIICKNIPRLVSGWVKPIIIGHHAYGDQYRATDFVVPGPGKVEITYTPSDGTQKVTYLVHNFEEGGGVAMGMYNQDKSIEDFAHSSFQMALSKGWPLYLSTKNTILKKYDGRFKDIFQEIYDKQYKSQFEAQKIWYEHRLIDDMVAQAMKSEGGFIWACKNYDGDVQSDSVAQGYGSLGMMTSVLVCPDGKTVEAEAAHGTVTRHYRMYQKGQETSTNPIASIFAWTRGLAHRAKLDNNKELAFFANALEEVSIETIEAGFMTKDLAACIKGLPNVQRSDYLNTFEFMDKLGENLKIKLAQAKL
T1 sequence (O75874 2-414 R132H limits assumed): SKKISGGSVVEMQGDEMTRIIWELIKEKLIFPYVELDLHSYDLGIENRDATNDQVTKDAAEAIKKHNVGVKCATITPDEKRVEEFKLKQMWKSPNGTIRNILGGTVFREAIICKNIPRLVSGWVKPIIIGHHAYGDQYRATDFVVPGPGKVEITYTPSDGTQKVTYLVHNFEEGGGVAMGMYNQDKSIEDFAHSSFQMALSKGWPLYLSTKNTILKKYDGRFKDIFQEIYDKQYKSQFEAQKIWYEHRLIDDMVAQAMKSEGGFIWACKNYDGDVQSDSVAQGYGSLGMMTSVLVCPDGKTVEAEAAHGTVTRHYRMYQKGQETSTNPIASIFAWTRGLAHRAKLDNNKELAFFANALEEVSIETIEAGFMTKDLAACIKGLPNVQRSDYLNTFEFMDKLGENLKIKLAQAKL
Isocitrate dehydrogenase [NADP] cytoplasmic (Homo sapiens, UniProt O75874), sequence (O75874 whole entry): as the sequence (O75874 whole entry R132H) above, with H132R counted along it

C[C@@]12C[C@H]3OC(=O)[C@@H]1CO[C@]14O[C@@]5([C@H]2C1=O)[C@@]3(C)OC(=O)[C@@]5(O)CC[C@H]1[C@H]4C[C@H]2O[C@]23CC=CC(=O)[C@]13C
pIC50 [1]: < 3.70 | inhibition [2]: Active | Activity (HT-1080 [3]): 1.1% | Activity (HT-1080 [4]): Active | inhibition [5]: Active | viability at 6.5 µM (HT-1080 [6]): 19.9% | Activity (HT-1080 [7]): Active | inhibition [8]: Active | pIC50 (HT-1080 [9]): 5.62 | inhibition [10]: Dose-dependent effect | Activity (HT-1080 [11]): Dose-dependent effect | Activity (HT-1080 [12]): Active | pKd [13]: 4.82 | Activity (HT-1080 [14]): 55% | inhibition [15]: Active | Activity (HT-1080 [16]): 23.9% | pIC50 [17]: 6.20

C[C@]12C(=O)C=CCC1=CC[C@@H]1[C@@H]2CC[C@]2(O)C(=O)O[C@@]3(C)[C@H]4C[C@]5(C)[C@@H](CO[C@@]16O[C@@]32[C@H]5C6=O)C(=O)O4 [PHYSALIN B]
pIC50 [1]: < 3.70 | pKd [13]: 4.34 | pIC50 [17]: 5.90
